This passage reports Activity results from ChEMBL document CHEMBL2169854, “New insight into the central benzodiazepine receptor-ligand interactions: design, synthesis, biological evaluation, and molecular modeling of 3-substituted 6-phenyl-4H-imidazo[1,5-a][1,4]benzodiazepines and related compounds” (J Med Chem, 2011).

Activity calls are given as the source filed them. No cut-off for these calls is given here.

For assay [1], the species on record is Rattus norvegicus. Kind of assay: Partial agonist activity at central benzodiazepine receptor in Sprague-Dawley rat cerebrocortical synaptoneurosomes assessed as increase in GABA-induced [36]chloride ion flow after 10 seconds by beta liquid scintillation counting. The format is functional. In short, it runs like this: (§1)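 Cerebral cortex from male Sprague-Dawley rats was homogenised and filtered, and synaptoneurosomes were washed in HEPES pH 7 buffer (145 mM NaCl, 5 mM KCl, 5 mM MgCl2, 1 mM CaCl2, 10 mM glucose). Aliquots of 1.5–2 mg protein were preincubated 10 min at 30 C. Drug was added with 0.2 μCi 36Cl−, uptake was stopped at 10 s, and filter-bound radioactivity was counted by scintillation.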

Assay [2] is filed under the species Rattus norvegicus. Put plainly: Agonist activity at central benzodiazepine receptor in Sprague-Dawley rat cerebrocortical synaptoneurosomes assessed as increase in GABA-induced [36]chloride ion flow after 10 seconds by beta liquid scintillation counting. The format is functional. In a few lines:
as §1

Assay [3] deals with Mus musculus. Kind of assay: Anxiolytic effect in mouse assessed as increase in time spent in light compartment at 1 mg/kg, po by light/dark box test. The format is functional, organism-based. On the set-up: dose 1 mg/kg. In a few lines:
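Male mice were used. Compound was given orally as a suspension in 1% CMC; diazepam was given ip in saline; volume 10 mL/kg. Each mouse was placed in the lit side of a two-compartment light/dark box and observed for 5 min, scoring time in the light and transfers. Groups were compared by ANOVA with Fisher PLSD.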

The test system of assay [4] is Mus musculus. Kind of assay: Myorelaxant activity in mouse assessed as motor coordination measuring number of falls at 10 mg/kg, po measured for 30 seconds after 45 mins of compound administration by rotarod test. Type of assay: functional, organism-based. Details: dose 10 mg/kg. In a few lines: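 In mice, falls from the rotating rod were counted for 30 s after dosing. Compound was given orally in 1% CMC and diazepam ip in saline. Results were compared against saline/CMC controls by ANOVA.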

For assay [5], the system named is Mus musculus. Put plainly: […] activity in mouse assessed as effect on explorative activity measuring number of inspections at 10 mg/kg, po after 5 mins by hole-board test relative to CMC-treated control. The format is functional, organism-based. Details: dose 10 mg/kg. In short, it runs like this:
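Mice dosed orally in 1% CMC were placed singly on a 16-hole board for 5 min. Photocells counted plane movements (spontaneous motility) and hole explorations. Groups of 12–15 mice were compared with CMC controls.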

For assay [6], the system named is Mus musculus. Put plainly: Antiamnesic activity against scopolamine-induced amnesic effect in mouse assessed as increase in retention latency period at 3 mg/kg, po by passive avoidance test. Type of assay: functional, organism-based. Details: dose 3 mg/kg. In short, it runs like this:
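In a mouse passive-avoidance test, oral doses in 1% CMC were tested against amnesia induced by 1.5 mg/kg scopolamine ip. Retention latency was scored and compared with controls by ANOVA.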

Regarding `CCOC(=O)c1ncn2c1CN=C(c1ccc(C)cc1)c1ccccc1-2`, the outcome in assay [1] was Active.

With `CCOC(=O)c1ncn2c1CN=C(c1ccc(F)cc1)c1cc(F)ccc1-2`, the outcome in assay [2], in assay [3] and in assay [6] was Active. Further, the result in assay [4] and in assay [5] was inactive.
